Measured values taken from ChEMBL document CHEMBL4680154, “The optimization of xanthine derivatives leading to HBK001 hydrochloride as a potent dual ligand targeting DPP-IV and GPR119” (Eur J Med Chem, 2020).
≈ marks a conversion by molar mass, not a printed value. Calls of active or inactive are those of the source. The rule behind the calls is not given here.

Tests used:
[1] = target: T1, Glucose-dependent insulinotropic receptor (Homo sapiens, UniProt Q8TDV5); assay: Agonist activity at CREB-LBD and Gal4-DBD fused recombinant human GPR119 expressed in HEK293 cells by firefly luciferase assay; assay type: functional, cell-based
T1 sequence (Q8TDV5 whole entry): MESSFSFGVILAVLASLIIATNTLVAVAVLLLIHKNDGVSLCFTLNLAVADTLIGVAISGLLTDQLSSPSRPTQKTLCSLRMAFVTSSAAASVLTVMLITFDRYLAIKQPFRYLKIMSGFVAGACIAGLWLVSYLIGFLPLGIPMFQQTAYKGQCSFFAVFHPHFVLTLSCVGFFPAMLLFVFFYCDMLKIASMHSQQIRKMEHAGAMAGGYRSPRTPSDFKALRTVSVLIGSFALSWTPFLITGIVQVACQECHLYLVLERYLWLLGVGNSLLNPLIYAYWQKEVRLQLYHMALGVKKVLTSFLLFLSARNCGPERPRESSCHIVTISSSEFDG
In short: (§1)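 HEK293 cells transiently transfected with human GPR119, a Gal4-DBD/CREB-LBD fusion and a Gal4 UAS-driven luciferase reporter, then treated with compound (DMSO vehicle). Firefly luciferase luminescence read. Activation fold = compound/vehicle, expressed as percent of the AR231453 activation fold. EC50 obtained by curve fitting.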

[2] = target: T2, Glucose-dependent insulinotropic receptor (Homo sapiens) (UniProt Q8TDV5); assay: Agonist activity at CREB-LBD and Gal4-DBD fused recombinant human GPR119 expressed in HEK293 cells at 1 uM by firefly luciferase assay relative to AR231453; assay type: functional, cell-based; in short: as §1
T2 sequence (whole entry): T1 sequence (Q8TDV5 whole entry)

[3] = target: DPP8/9 (Homo sapiens, UniProt Q6V1X1+Q86TI2); assay: Inhibition of recombinant human DPP8/9 expressed in Rosetta cells at 10 uM using Gly-Pro-p-nitroanilide as substrate incubated for 1 hr relative to control; details: probe Gly-Pro-p-nitroanilide
[4] = tested on: Mus musculus; assay: Antidiabetic activity in ICR mouse assessed as reduction in blood glucose level at 30 mg/kg, po administered as single dose followed by oral glucose challenge measured after 30 mins by glucose oxidase method; assay type: functional, organism-based
In short: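 Overnight-fasted ICR mice given compound by oral gavage (vehicle distilled water) before a 2 g/kg oral glucose load. Tail-tip blood taken at 0, 30, 60 and 120 min; glucose measured by the glucose oxidase method. n = 10 per group, mean ± SEM.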

[5] = Metabolic stability in human hepatocytes assessed as parent compound remaining incubated for 30 mins by LC-MS/MS analysis; assay type: ADME, cell-based, Hepatocyte; details: read-out: Stabilty
In short: (§2)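 Hepatocytes from male ICR/CD-1 mice, male Sprague-Dawley rats, or mixed human donors. Parent compound measured after 30 min incubation and normalised to the time-zero concentration.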

[6] = Metabolic stability in Sprague-Dawley rat hepatocytes assessed as parent compound remaining incubated for 30 mins by LC-MS/MS analysis; assay type: ADME, cell-based, Hepatocyte; details: read-out: Stabilty; in short: as §2
[7] = tested on: Vero; assay: Cytotoxicity against African green monkey Vero cells incubated for 48 hrs by MTT assay; details: Chlorocebus sabaeus
[8] = Metabolic stability in ICR/CD-1 mouse hepatocytes assessed as parent compound remaining incubated for 30 mins by LC-MS/MS analysis; assay type: ADME, cell-based, Hepatocyte; details: read-out: Stabilty; in short: as §2

EC50 [1] [nM] | Activity ([2]; filed as agonist) [%] | inhibition at 1 h, 10 µM [3] [%] | SMILES | other results
1410 | 78 |  | CC#CCn1c(N2CCC[C@@H](N)C2)nc2c1c(=O)n(CCCN1CCN(c3ncc(F)cn3)CC1)c(=O)n2C | 
1850 | 84 |  | CC#CCn1c(N2CCC[C@@H](N)C2)nc2c1c(=O)n(CCCN1CCN(c3ncc(CCC)cn3)CC1)c(=O)n2C | 
 | 53 | 4.6 | CC#CCn1c(N2CCC[C@@H](N)C2)nc2c1c(=O)n(CCCN1CCC(c3nnnn3-c3ccccc3)CC1)c(=O)n2C | 
 | 55 |  | CC#CCn1c(N2CCC[C@@H](N)C2)nc2c1c(=O)n(CCCN1CCC(c3nc(-c4ccccc4)no3)CC1)c(=O)n2C | 
830 | 80 | 3.3 | CC#CCn1c(N2CCC[C@@H](N)C2)nc2c1c(=O)n(CCCN1CCC(c3ncc(-c4ccccc4)o3)CC1)c(=O)n2C | 
 | 42 | 15.4 | CC#CCn1c(N2CCC[C@@H](N)C2)nc2c1c(=O)n(CCCN1CCN(c3cc(C)nn3-c3ccccc3)CC1)c(=O)n2C | 
 | 49 | 3.3 | CC#CCn1c(N2CCC[C@@H](N)C2)nc2c1c(=O)n(CCCN1CCC(c3cc(-c4ccccc4)on3)CC1)c(=O)n2C | 
 |  | 7.3 | CC#CCn1c(N2CCC[C@@H](N)C2)nc2c1c(=O)n(CCCN1CCN(c3nnc(-c4ccccc4)[nH]3)CC1)c(=O)n2C | Activity [2]: 38%
2260 | 79 |  | CC#CCn1c(N2CCC[C@@H](N)C2)nc2c1c(=O)n(CCCN1CCN(c3ncc(OC)cn3)CC1)c(=O)n2C | 

SMILES | EC50 [1] [nM] | Activity ([2]; filed as agonist) [%] | inhibition at 1 h, 10 µM [3] [%] | other results
CC#CCn1c(N2CCC[C@@H](N)C2)nc2c1c(=O)n(CCCN1CCN(c3nc(-c4ccccc4)no3)CC1)c(=O)n2C |  | 58 |  | Activity [4]: Active
CC#CCn1c(N2CCC[C@@H](N)C2)nc2c1c(=O)n(CCCN1CCN(c3noc(-c4ccccc4)n3)CC1)c(=O)n2C | 1450 | 89 |  | remaining at 0.5 h [5]: 82%; remaining at 0.5 h [6]: 25%; IC50 [7]: 8.7 µg/mL (≈ 14.8 µM); remaining at 0.5 h [8]: 24.2%
